# Reference: PMC10515597 (ACS Omega, 2023)
# Where a SMILES comes first, the peptide text is derived from it. Bridges are numbered along the chain shown (N, C = ends). Roman numbers before positions name the chains, in order. The star is where a group is joined. X2 = O=C(N=C(NCc1ccc(C(=O)*)cc1)Nc1ccc(Br)cc1)c1ccccc1
# Assays:
# [1] = system: L. amazonensis intracellular amastigotes; assay: Antiamastigote activity in infected macrophages; type: cell-based, Leishmania amazonensis; settings: 24 h; for IC50: Leishmania amazonensis, Macrophage, read-out: IC50 amastigote
# Outline: (§1)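 Swiss mouse peritoneal macrophages (3 × 10⁵ cells mL⁻¹, complete RPMI-1640) adhered on coverslips for 4 h at 37 °C, 5% CO₂. They were infected 18 h with stationary-phase L. amazonensis promastigotes (MPRO/BR/1972/M1841-LV-79) at 10:1 and washed. Test compound (0.02–10 μM) was added for 24 h. Giemsa-stained cells were counted for infection index (% infected cells × parasites per infected cell). IC50 by nonlinear regression. Duplicates, three independent experiments.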
# [2] = system: L. mexicana promastigotes; assay: Antipromastigote assay, viable promastigotes counted with trypan blue; type: cell-based; settings: Leishmania mexicana, read-out: IC50 promastigote
# Outline: (§2)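 Promastigotes were grown at 28 °C to mid-log phase: L. amazonensis (MPRO/BR/1972/M1841-LV-79) in LIT medium, L. mexicana (MNYC/BZ/62/M379) in Schneider's medium with 10% heat-inactivated FBS. Exponential-phase cells were plated at 1 × 10⁷ mL⁻¹ with test compound 1.28–100 μM. After 72 h, viable promastigotes were counted by trypan blue in a Neubauer chamber. Duplicates, three independent experiments.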
# [3] = system: L. amazonensis promastigotes; assay: as above; type: cell-based; settings: Leishmania amazonensis, 72 h, read-out: IC50 promastigote
# Outline: as §2
# [4] = system: Leishmania amazonensis amastigotes; settings: read-out: IC50-ama; L. amazonensis amastigotes ref 28; cited from earlier work
# [5] = system: L. mexicana intracellular amastigotes; assay: Antiamastigote activity in infected macrophages; type: cell-based; settings: Leishmania mexicana, Macrophage, 48 h, read-out: IC50 amastigote
# Outline: as §1, with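 “8” for “18”, “mexicana” for “amazonensis”, “(MNYC/BZ/62/M379)” for “(MPRO/BR/1972/M1841-LV-79)”, “48” for “24”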
# [6] = Cytotoxic activity, MTT colorimetric method; type: cell-based, Swiss mice; settings: Swiss, mouse, murine peritoneal macrophages
SMILES,"infection rate, fold lower than untreated cells and Amph B ([1]; L. amazonensis, at the tested concentrations (10 and 5 μM))",IC50 [2] [µM],IC50 [3] [µM],IC50 [1] [µM],IC50 [4] [µM],IC50 [5] [µM],CC50 [6] [µM]
CC(C)C[C@H](NC(=O)[C@H](Cc1c[nH]cn1)NC(=O)[C@H](Cc1ccc(O)cc1)NC(=O)[C@H](CCCNC(=N)N)NC(=O)[C@H](Cc1ccc(O)cc1)NC(=O)[C@H](CCCCN)NC(=O)[C@@H](N)CCCCN)C(=O)N[C@@H](CCCCN)C(=O)N1CCC[C@H]1C(=O)N[C@@H](Cc1ccccc1)C(=O)NCCCC[C@H](NC(=O)[C@H](Cc1ccccc1)NC(=O)[C@@H]1CCCN1C(=O)[C@H](CCCCN)NC(=O)[C@H](CC(C)C)NC(=O)[C@H](Cc1c[nH]cn1)NC(=O)[C@H](Cc1ccc(O)cc1)NC(=O)[C@H](CCCNC(=N)N)NC(=O)[C@H](Cc1ccc(O)cc1)NC(=O)[C@H](CCCCN)NC(=O)[C@H](CCCCN)NC(=O)c1ccc(CNC(=NC(=O)c2ccccc2)Nc2ccc(Br)cc2)cc1)C(N)=O [(GVL1)-p-Bt] (I: X2-KKYRYHLKPFK-NH2 / II: H-KKYRYHLKPF; amide I:11-II:C),3–4 fold,–,–,–,–,–,–
"C[C@@H]1[C@H](O)[C@@H](C)/C=C/C=C/C=C/C=C/C=C/C=C/C=C/[C@H](O[C@@H]2O[C@H](C)[C@@H](O)[C@H](N)[C@@H]2O)C[C@@H]2O[C@](O)(C[C@@H](O)C[C@@H](O)[C@H](O)CC[C@@H](O)C[C@@H](O)CC(=O)O[C@H]1C)C[C@H](O)[C@H]2C(=O)O [Amph B, amphotericin B]",–,0.45 ± 1.2,0.7 ± 0.2,0.63 ± 0.02,4.9,0.73 ± 0.2,–
"O=C(O)c1ccc(CN/C(=N/C(=O)c2ccccc2)Nc2ccc(Br)cc2)cc1 [GVL1, (Z)-4-((2-benzoyl-3-(4-bromophenyl)guanidino)methyl) benzoic acid]",–,51.8 ± 0.1,34.4 ± 0.1,8.9 ± 1.41,–,7.5 ± 3.53,–
"O=C(NC(=Nc1ccc(Br)cc1)NCc1ccccc1)c1ccccc1 [LQOF-G2, N-benzoyl-N′-benzyl-N″(4-bromophenyl)guanidine]",–,–,19.6 ± 0.2,5.6 ± 2.5,5.6,–,737.9 ± 1.4
